Test results as given in ChEMBL document CHEMBL4177692, “Synthesis and antidepressant activity of a series of arylalkanol and aralkyl piperazine derivatives targeting SSRI/5-HT1A/5-HT7” (Bioorg Med Chem Lett, 2017).
pIC50, pKi: −log10 of the molar value.

Key:
[1] = molecular target: Sodium-dependent serotonin transporter (Rattus norvegicus) (UniProt P31652); assay: Inhibition of SERT in rat brain synaptosomes assessed as reduction in [3H]-5-HT uptake at 10 uM measured after 15 mins by scintillation counting method relative to control; format: subcellular
Method in brief: (§1)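 The 5-HT1A assay displaced [3H]-8-OH-DPAT from HEK-293 cell membrane homogenates. The 5-HT7 assay displaced [3H]-LSD from CHO cell membrane homogenates. The SERT assay measured [3H]-5-HT uptake into rat brain synaptosomes.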

[2] = molecular target: T1, 5-hydroxytryptamine receptor 1A (Homo sapiens) (UniProt P08908); assay: Displacement of [3H]8-OH-DPAT from recombinant human 5-HT1A receptor expressed in HEK293 cell membranes at 10 uM measured after 60 mins by scintillation counting method; method in brief: as §1
T1 sequence (whole entry): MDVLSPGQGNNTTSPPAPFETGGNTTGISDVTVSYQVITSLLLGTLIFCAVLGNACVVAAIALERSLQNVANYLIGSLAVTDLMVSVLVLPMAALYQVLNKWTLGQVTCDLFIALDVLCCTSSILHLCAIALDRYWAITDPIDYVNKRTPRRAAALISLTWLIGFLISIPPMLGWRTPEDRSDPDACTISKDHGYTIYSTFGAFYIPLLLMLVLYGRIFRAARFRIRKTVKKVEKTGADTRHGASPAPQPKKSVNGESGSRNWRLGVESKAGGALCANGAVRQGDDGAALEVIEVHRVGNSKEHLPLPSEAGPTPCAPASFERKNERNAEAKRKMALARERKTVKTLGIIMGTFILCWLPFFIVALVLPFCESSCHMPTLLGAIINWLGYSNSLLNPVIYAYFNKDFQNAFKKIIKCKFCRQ

[3] = molecular target: T2, 5-hydroxytryptamine receptor 7 (Homo sapiens, UniProt P34969); assay: Displacement of [3H]-LSD from recombinant human 5-HT7 receptor expressed in CHO cell membranes at 10 uM measured after 60 mins by scintillation counting method; method in brief: as §1
[4] = molecular target: T3, Sodium-dependent serotonin transporter (Rattus norvegicus, UniProt P31652); assay: Inhibition of SERT in rat brain synaptosomes assessed as reduction in [3H]-5-HT uptake measured after 15 mins by scintillation counting method; format: subcellular
Method in brief: (§2)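 The 5-HT1A assay used [3H]-8-OH-DPAT displacement on HEK-293 membranes. The 5-HT7 assay used [3H]-LSD displacement on CHO membranes. The SERT assay measured [3H]-5-HT uptake into rat brain synaptosomes.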

[5] = molecular target: T4, 5-hydroxytryptamine receptor 1A (Homo sapiens, UniProt P08908); assay: Displacement of [3H]8-OH-DPAT from recombinant human 5-HT1A receptor expressed in HEK293 cell membranes measured after 60 mins by scintillation counting method
T4 sequence (P08908 whole entry): T1 sequence (whole entry)

[6] = molecular target: T2, 5-hydroxytryptamine receptor 7; assay: Displacement of [3H]-LSD from recombinant human 5-HT7 receptor expressed in CHO cell membranes measured after 60 mins by scintillation counting method; method in brief: as §2
[7] = Half-life in rat liver microsomes at 1 uM in presence of NADPH regenerating system by LC-MS/MS analysis; format: ADME, microsome
[8] = Clearance in rat liver microsomes at 1 uM measured after 90 mins in presence of NADPH regenerating system by LC-MS/MS analysis; format: ADME, microsome; conditions: read-out: CLH
Mus musculus [9] = assay: Antidepressant-like activity in mouse assessed as reduction in immobility time at 20 mg/kg, po administered once daily for 7 days measured last 4 mins of 6 mins test by forced swim test relative to control; format: functional; design: scale not given: the % may be the effect or the level left
Method in brief: (§3)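 Mouse forced swim test. Oral dosing once daily for 7 days at 10, 20 or 40 mg/kg/day. […] Read-out is immobility time. Data given as mean ± SEM, n = 10 per group, tested against vehicle at P<0.05 and P<0.01.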

Mus musculus [10] = assay: Antidepressant-like activity in mouse assessed as reduction in immobility time at 40 mg/kg, po administered once daily for 7 days measured last 4 mins of 6 mins test by forced swim test relative to control; format: functional; design: scale not given: the % may be the effect or the level left; method in brief: as §3
Mus musculus [11] = assay: Antidepressant-like activity in mouse assessed as reduction in immobility time at 10 mg/kg, po administered once daily for 7 days measured last 4 mins of 6 mins test by forced swim test relative to control; format: functional; design: scale not given: the % may be the effect or the level left; method in brief: as §3
Mus musculus [12] = assay: Antidepressant-like activity in po dosed mouse assessed as reduction in immobility time administered once daily for 7 days measured last 4 mins of 6 mins test by forced swim test; format: functional, organism-based; method in brief: as §3
[13] = molecular target: T4, 5-hydroxytryptamine receptor 1A; assay: Binding affinity to 5-HT1A receptor (unknown origin)
[14] = molecular target: Sodium-dependent serotonin transporter (Homo sapiens, UniProt P31645); assay: Binding affinity to SERT (unknown origin)
[15] = molecular target: T5, 5-hydroxytryptamine receptor 1A (Rattus norvegicus, UniProt P19327); assay: Displacement of [3H]8-OH-DPAT from rat cerebral cortex 5-HT1A receptor
T5 sequence (P19327 whole entry): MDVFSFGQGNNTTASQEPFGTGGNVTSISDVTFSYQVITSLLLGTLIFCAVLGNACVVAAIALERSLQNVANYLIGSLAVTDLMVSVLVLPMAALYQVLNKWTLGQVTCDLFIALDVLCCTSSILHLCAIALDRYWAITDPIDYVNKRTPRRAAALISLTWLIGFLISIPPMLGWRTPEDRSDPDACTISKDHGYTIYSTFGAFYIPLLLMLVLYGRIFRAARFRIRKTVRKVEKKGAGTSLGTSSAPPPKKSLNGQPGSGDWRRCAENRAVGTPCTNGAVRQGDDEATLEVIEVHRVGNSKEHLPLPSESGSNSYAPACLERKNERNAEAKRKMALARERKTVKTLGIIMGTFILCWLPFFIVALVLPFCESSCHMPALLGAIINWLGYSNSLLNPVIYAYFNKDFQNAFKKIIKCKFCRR

[16] = molecular target: T3, Sodium-dependent serotonin transporter; assay: Displacement of [3H]-paroxetine from rat cerebral cortex SERT

T2 sequence (P34969 whole entry): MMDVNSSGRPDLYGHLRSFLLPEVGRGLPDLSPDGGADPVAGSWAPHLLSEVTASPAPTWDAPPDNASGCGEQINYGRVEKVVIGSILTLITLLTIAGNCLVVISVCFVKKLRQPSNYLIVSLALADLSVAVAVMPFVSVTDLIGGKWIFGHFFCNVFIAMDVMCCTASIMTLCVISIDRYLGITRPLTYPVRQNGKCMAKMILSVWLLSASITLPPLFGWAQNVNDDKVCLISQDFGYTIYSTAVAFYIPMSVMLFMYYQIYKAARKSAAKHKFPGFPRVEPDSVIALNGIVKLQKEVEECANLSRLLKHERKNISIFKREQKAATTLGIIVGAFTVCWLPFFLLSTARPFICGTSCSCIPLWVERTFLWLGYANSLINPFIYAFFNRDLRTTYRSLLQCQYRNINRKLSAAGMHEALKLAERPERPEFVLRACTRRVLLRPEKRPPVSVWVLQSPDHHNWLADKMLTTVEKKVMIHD
T3 sequence (P31652 whole entry): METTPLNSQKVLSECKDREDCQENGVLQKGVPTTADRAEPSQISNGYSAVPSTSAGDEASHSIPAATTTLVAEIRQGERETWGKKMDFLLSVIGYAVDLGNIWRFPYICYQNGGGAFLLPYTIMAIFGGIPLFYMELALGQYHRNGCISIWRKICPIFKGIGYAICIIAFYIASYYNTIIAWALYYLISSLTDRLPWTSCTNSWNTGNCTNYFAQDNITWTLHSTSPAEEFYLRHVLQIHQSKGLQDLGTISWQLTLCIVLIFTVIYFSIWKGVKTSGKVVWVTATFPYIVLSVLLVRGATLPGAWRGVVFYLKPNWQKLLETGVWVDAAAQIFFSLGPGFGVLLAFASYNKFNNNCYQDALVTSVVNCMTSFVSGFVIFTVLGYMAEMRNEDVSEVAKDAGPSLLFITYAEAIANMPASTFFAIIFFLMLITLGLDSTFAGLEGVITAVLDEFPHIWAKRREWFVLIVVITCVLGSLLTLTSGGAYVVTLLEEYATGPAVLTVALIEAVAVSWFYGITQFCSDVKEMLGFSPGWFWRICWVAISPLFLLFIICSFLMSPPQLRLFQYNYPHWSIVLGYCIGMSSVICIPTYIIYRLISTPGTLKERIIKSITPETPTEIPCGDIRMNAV
Chain of Sodium-dependent serotonin transporter (Rattus norvegicus) (P31652 whole entry): as above
Chain of Sodium-dependent serotonin transporter (Homo sapiens, UniProt P31645) (P31645 whole entry): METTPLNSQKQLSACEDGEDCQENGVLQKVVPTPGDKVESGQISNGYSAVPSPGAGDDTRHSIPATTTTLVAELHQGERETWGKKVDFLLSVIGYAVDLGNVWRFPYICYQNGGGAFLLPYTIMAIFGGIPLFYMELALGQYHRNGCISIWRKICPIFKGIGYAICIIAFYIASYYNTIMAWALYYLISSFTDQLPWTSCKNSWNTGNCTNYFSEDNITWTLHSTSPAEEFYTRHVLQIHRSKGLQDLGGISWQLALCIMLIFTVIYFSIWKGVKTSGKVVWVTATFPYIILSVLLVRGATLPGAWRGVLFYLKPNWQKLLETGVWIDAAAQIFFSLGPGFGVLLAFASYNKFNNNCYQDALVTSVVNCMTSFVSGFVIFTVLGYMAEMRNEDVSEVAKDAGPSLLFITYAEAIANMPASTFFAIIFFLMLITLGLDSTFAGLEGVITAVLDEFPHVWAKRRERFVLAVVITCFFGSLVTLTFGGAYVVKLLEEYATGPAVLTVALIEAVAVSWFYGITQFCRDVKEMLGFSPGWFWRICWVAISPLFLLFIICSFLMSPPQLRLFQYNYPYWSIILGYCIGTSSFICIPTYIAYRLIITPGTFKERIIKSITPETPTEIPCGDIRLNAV

Row | SMILES | inhibition [1] | inhibition [2] | inhibition [3] | pIC50 [4] | other results
1 | Cc1cccc(-c2ccccc2N2CCN(CCc3ccc(Cl)c(Cl)c3)CC2)c1 | 72.3% | 98.4% | 94.7% | – | –
2 | COc1ccccc1N1CCN(CCCN2CCOc3ccccc32)CC1 | – | – | – | – | pKi [13]: 8.83; pIC50 [14]: 6.71
3 | Cc1ccc(-c2ccccc2N2CCN(CCc3ccc(Cl)c(Cl)c3)CC2)cc1C | 17.6% | 96.8% | 93.2% | – | –
4 | Cc1ccccc1-c1ccccc1N1CCN(CCc2ccc(Cl)c(Cl)c2)CC1 | 61.6% | 93.9% | 97.3% | – | –
5 | Cc1ccc(Sc2ccccc2N2CCNCC2)c(C)c1 [VORTIOXETINE] | – | – | – | 8.54 | pKi [6]: 7.59; half-life at 1 µM [7]: 9 min; microsomal CLint at 1 µM [8]: 153 µL/min/mg; Activity (Mus musculus [9]): 34 - 35%
6 | Clc1ccc(CCN2CCN(c3ccccc3-c3ccccc3)CC2)cc1Cl | 104% | 97.8% | 101% | 6.08 | pKi [5]: 8.20; pKi [6]: 9.12
7 | COc1ccc2[nH]c([S+]([O-])Cc3ncc(C)c(OC)c3C)nc2c1 (stereo not drawn) [OMEPRAZOLE] | – | – | – | – | half-life at 1 µM [7]: 8.5 min; microsomal CLint at 1 µM [8]: 163 µL/min/mg
8 | COc1ccccc1N1CCN(CCC(O)c2csc3ccc(F)cc23)CC1 (stereo not drawn) | – | – | – | – | pKi [15]: 8.64; pKi [16]: 7.92
9 | Cc1ccc(-c2ccccc2N2CCN(CCc3ccc(Cl)c(Cl)c3)CC2)c(C)c1 | 31.5% | 83.2% | 93.5% | – | –

The next lines start with results.

Row | inhibition [1] | inhibition [2] | inhibition [3] | pIC50 [4] | SMILES | other results
10 | 112% | 98.5% | 99.8% | 6.47 | OC(CN1CCN(c2ccccc2)CC1)c1ccc(Cl)c(Cl)c1 (stereo not drawn) | pKi [5]: 8.62; pKi [6]: 8.49; half-life at 1 µM [7]: 6.1 min; microsomal CLint at 1 µM [8]: 226 µL/min/mg; Activity (Mus musculus [9]): 26%; Activity (Mus musculus [10]): 30%; Activity (Mus musculus [11]): 16%; Activity (Mus musculus [12]): Dose-dependent effect
11 | 105% | 91.5% | 69.8% | – | OC(CCN1CCN(c2cccc(-c3ccccc3)c2)CC1)c1ccc(Cl)c(Cl)c1 (stereo not drawn) | –
12 | 102% | 98.7% | 96% | 7.00 | Clc1ccc(CCN2CCN(c3nsc4ccccc34)CC2)cc1Cl | pKi [5]: 9.08; pKi [6]: 7.92; half-life at 1 µM [7]: 5.3 min; microsomal CLint at 1 µM [8]: 262 µL/min/mg; Activity (Mus musculus [9]): 21%; Activity (Mus musculus [10]): 45%; Activity (Mus musculus [11]): 17%; Activity (Mus musculus [12]): Dose-dependent effect
13 | 92.1% | 98.8% | 96.7% | 6.02 | Fc1ccc(-c2ccccc2N2CCN(CCc3ccc(Cl)c(Cl)c3)CC2)cc1 | –
14 | 65.8% | 99.5% | 98.1% | – | Cc1ccc(-c2ccccc2N2CCN(CCc3ccc(Cl)c(Cl)c3)CC2)cc1 | –
15 | 89% | 99.9% | 101% | – | CSc1ccccc1N1CCN(CCC(O)c2ccc(Cl)c(Cl)c2)CC1 (stereo not drawn) | –
16 | 97.2% | 99.7% | 96.4% | 6.06 | Fc1cccc(-c2ccccc2N2CCN(CCc3ccc(Cl)c(Cl)c3)CC2)c1 | –
17 | 88.8% | 99.3% | 101% | – | COc1ccccc1N1CCN(CCC(O)c2ccc(Cl)c(Cl)c2)CC1 (stereo not drawn) | –
18 | 66.1% | 98.7% | 97.5% | – | COc1ccc(-c2ccccc2N2CCN(CCc3ccc(Cl)c(Cl)c3)CC2)cc1 | –
19 | 98.9% | 98.9% | 102% | 6.23 | OC(CCN1CCN(c2ccccc2-c2ccccc2)CC1)c1ccc(Cl)c(Cl)c1 (stereo not drawn) | –
20 | 84.9% | 99.4% | 102% | – | Oc1ccccc1N1CCN(CCC(O)c2ccc(Cl)c(Cl)c2)CC1 (stereo not drawn) | –
